Bioassay records: PubChem, several laboratories
PRMT1 FP inh – PRMT1 (human) inhibition, primary screen; 370,000 tested, 1.3% active; recombinant PRMT1, activity-based probe fluorescence polarization; inhibition, % at 2.79 µM;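 active means inhibition above about 21% made by adding two undisclosed values, limit read from the data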
ATG4B inhibitor – inhibitors of human ATG4B cysteine protease | AID 504462 | Q9Y4P1 | ATG4B cleavage of LC3-PLA2, NBD-HPC fluorescence, 1 h | 340,000 tested, 0.51% active | inhibition, % at 8.33 µM; in the data active means inhibition above about 40%
Target sequence (Q9Y4P1 whole entry, looked up): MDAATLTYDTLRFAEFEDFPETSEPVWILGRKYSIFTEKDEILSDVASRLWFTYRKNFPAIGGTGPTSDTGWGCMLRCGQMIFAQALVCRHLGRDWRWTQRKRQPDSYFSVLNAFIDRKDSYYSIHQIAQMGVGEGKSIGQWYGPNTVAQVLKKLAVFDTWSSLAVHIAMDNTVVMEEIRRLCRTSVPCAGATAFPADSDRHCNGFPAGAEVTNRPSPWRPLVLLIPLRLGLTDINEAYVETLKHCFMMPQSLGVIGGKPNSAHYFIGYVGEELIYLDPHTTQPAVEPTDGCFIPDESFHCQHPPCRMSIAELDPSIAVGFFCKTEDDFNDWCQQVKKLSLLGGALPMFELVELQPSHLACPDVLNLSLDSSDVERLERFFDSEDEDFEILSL
ABHD4 inh – ABHD4 (mouse) inhibition, primary FP screen. purified mABHD4, FP-Rh probe fluorescence polarization. inhibition, % at 8.92 µM. 370,000 tested, 0.54% active. AID 720543;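 active means inhibition exceeding the mean over every tested compound plus 3 SD, cut at about 30% in these data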
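System: mouse ABHD4 enzyme, wild type / Medium: HEPES pH 7.0, NaCl, Pluronic buffer / Reagent: FP-Rh activity-based fluorescent probe / Control set: S159A mutant high control, sample median low control / Detection: fluorescence polarization with parallel and perpendicular emission, 525/598 nm / Schedule: 45 min + 60 min at 25 °C / Compound dosing: 8.92 µM, single dose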
TCR-CD3 inh – blocks the human TCR-CD3 interaction | TAMRA-labeled TCR probe fluorescence, biochemical | 360,000 tested, 0.37% active | inhibition, % at 9.4 µM;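 further: recombinant mutant TCR 2C K166C tagged with TAMRA read by polarization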
SIAE primary – blocks human sialic acid acetylesterase; Q9HAT2; SIAE FP-Rh probe binding, fluorescence polarization; inhibition, % at 9.66 µM; 370,000 tested, 0.69% active; AID 1053197;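 active means inhibition above a cutoff: mean of compounds within the control limits plus 3 SD of those, cut at about 17% in these data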
HTRA1 inhibitor – HTRA1 (human) protease inhibition | recombinant HTRA1, FP-rhodamine activity-based probe, fluorescence polarization | AID 504803 | inhibition, % at 5.96 µM | 340,000 tested, 0.5% active | Q92743; in the data active means inhibition above about 36%
BSA TAMRA ctr – counter-screen for TCR-CD3 interaction inhibitors: BSA probe; shares compounds with TCR-CD3 inh; TAMRA-labeled BSA probe fluorescence counterscreen; inhibition, % at 9.4 µM; 1,200 tested, 10% active; in the data active means inhibition above about 23%
TCR-CD3 inh conf – confirmation of human TCR-CD3 interaction inhibitors. shares compounds with TCR-CD3 inh. TAMRA-labeled TCR probe fluorescence binding assay. inhibition, % at 9.4 µM. 1,200 tested, 48% active
Numbers stand for hits; . = inactive; / = not tested or not shown; ! = not confirmed by another sample. Compounds with a hit are over-represented: about 2.9% of the library has one in this group of screens. Unless noted, no stated cut-off is given here; in the data, active means inhibition above about 19%; inactive means the rest.

SMILES	PRMT1 FP inh	ATG4B inhibitor	ABHD4 inh	TCR-CD3 inh	SIAE primary	HTRA1 inhibitor	BSA TAMRA ctr	TCR-CD3 inh conf
Cc1cc(NC(=O)CCc2c[nH]c3ccccc23)ccc1Oc1cccnc1	.	/	.	.	.	/	/	/
COc1ccc(NC(=O)CSCC(=O)Nc2sccc2C#N)cc1	.	.	.	21	.	.	.	.
Cc1ccc(OCc2nnc(SCC(=O)Nc3ccc(OCc4ccccc4)cc3)n2-c2ccc(Cl)cc2)cc1	.	/	.	/	.	/	/	/
CCOc1ccc(S(=O)(=O)NCCC(=O)NCCCSc2ccccc2)cc1	.	.	.	43	.	.	.	.
O=C(c1ccccc1)c1ccc2nc(-c3ccc(NC(=O)c4ccccc4Br)cc3)[nH]c2c1	.	.	.	34	.	.	.	.
COc1ccccc1C(=O)N1CCC2CCNC2C1 (centres undefined)	.	/	.	.	.	/	/	/
COC(=O)c1cn(-c2ccc3c(c2)[C@]2(CC(=O)N(C)C2c2ccccc2)C(=O)N3CC(C)C)nn1 (some centres undefined)	.	/	.	/	.	/	/	/
CN(c1cccnc1)c1ccc(NC(=O)Cc2c[nH]c3ccccc23)cc1Br	.	/	.	.	.	/	/	/
O=C(C1CCN(c2ncnc3c2sc2cccc(F)c23)CC1)N1CCCCC1	.	/	.	/	.	/	/	/
COc1ccc2c(c1)CO[C@H]([C@H](O)COC(C)=O)[C@H]2/C=C/c1ccccc1	.	/	.	/	.	/	/	/
Cc1c(C(=O)O)sc2nc(-c3cccs3)cc(C(F)(F)F)c12	.	.	.	.	.	.	/	/
Nc1nc2ncccc2cc1C(=O)C1=C(c2ccccc2)Cc2ccccc21	.	/	.	/	.	/	/	/
C=CCn1c(SCC(=O)NCc2ccco2)nnc1C1CCCCC1	.	.	.	20.2	.	.	.	.
Cc1c(NC(=S)N/N=C/c2ccc([N+](=O)[O-])cc2O)c(=O)n(-c2ccccc2)n1C	.	.	.	23.8	.	.	.	.
CCCCC#CC(CC)NCc1ccc(OC)cc1OC (centres undefined)	.	/	.	/	.	/	/	/
O=C(CCNS(=O)(=O)c1ccccc1)NCCCSc1ccccc1	.	.	.	.	.	.	/	/
CC1(C)Cc2c(C#N)c(NCc3ccco3)nc(-c3ccco3)c2CO1	.	.	.	.	.	.	/	/
Brc1ccc(C2Nc3cccc4cccc(c34)N2)cc1	.	.	.	.	.	.	/	/
O=C(Cc1ccccc1)N/N=C/c1cc(Br)cc(Cl)c1O	.	.	.	30	.	.	.	.
Cc1ccc(NC(=O)C(OC(=O)c2ccc(NC(N)=O)cc2)c2ccccc2)cc1Cl (centres undefined)	.	.	.	45.8	.	.	.	31.7
CC(C)(C)NC(=O)C(c1ccc(-c2ccccc2)cc1)n1c(=O)c(-c2ccco2)nc2ccccc21 (centres undefined)	.	/	.	.	.	/	/	/
COc1ccc(-n2c(SCC(=O)Nc3ccccc3-c3ccccc3)nnc2-c2ccco2)cc1	.	/	.	/	.	/	/	/
Cn1cccc1CC(=O)NNC(=S)NC(=O)c1ccccc1Br	.	.	.	28	.	.	.	.
O=C(NNC(=O)c1ccccc1O)c1cc2ccccc2o1	.	.	.	33.1	.	.	.	21.8
S=c1[nH]nc(COc2ccccc2)n1/N=C/c1cccc(Cl)c1Cl	.	.	.	.	.	.	/	/
SMILES	PRMT1 FP inh	ATG4B inhibitor	ABHD4 inh	TCR-CD3 inh	SIAE primary	HTRA1 inhibitor	BSA TAMRA ctr	TCR-CD3 inh conf
N#CCC(=O)Nc1ccc(C(=O)OC(C(=O)Nc2cc(C(F)(F)F)ccc2Cl)c2ccccc2)cc1 (centres undefined)	.	.	.	46.6	.	.	.	33.9
O=[N+]([O-])c1ccc(Sc2nc3ccccc3o2)c([N+](=O)[O-])c1	.	.	.	.	.	.	/	/
O=C(C(=O)N1CCC(c2ccccc2)CC1)c1ccc(F)c(F)c1	.	/	.	24	.	/	.	.
O=C(NC(=O)c1ccccc1F)OCc1ccc(Cl)cc1Cl	.	.	.	28.1	.	.	.	.
Cc1ccc(-c2nn(-c3ccccc3)cc2C(=O)Nc2ccc(C)c(S(=O)(=O)N3CCOCC3)c2)cc1	.	.	.	69	.	.	30	60
CCN1CCN(Cc2ccc(NC(=O)c3ccc(C)c(NC(=O)c4c[nH]c5cc(C(F)(F)F)ccc5c4=O)c3)cc2C(F)(F)F)CC1	.	.	.	24	.	.	.	21!
CCn1c(SCC(=O)NN=Cc2ccc(C(=O)O)cc2)nc2ccccc21	.	/	.	/	.	/	/	/
CCCCNC(=O)C[C@H]1C[C@@]2(C(=O)OC)C(=C[C@H](COCc3ccccc3)O[C@@H]2C)N(CCc2ccc(OC)c(OC)c2)C1=O	.	/	.	/	.	/	/	/
Nc1ccc2nc(-c3cccc(-c4nc5ccc(N)cc5[nH]4)n3)[nH]c2c1	.	.	.	23.9	.	.	.	46.9
CCCS(=O)(=O)N1CCCC(C(=O)NCCCN(Cc2ccccc2)C(C)C)C1 (centres undefined)	.	.	.	65.1	.	.	.	.
O=[N+]([O-])c1ccc(O)c(/C=N/n2c(-c3ccccc3)n[nH]c2=S)c1	.	.	.	.	.	.	/	/
COc1ccc(OCC(=O)Nc2ccc(S(=O)(=O)N3CCN(C)CC3)cc2)cc1	.	.	.	.	.	/	/	/
Cc1ccc(-n2c(O)c(/C=N/NC(=O)C3COc4ccccc4O3)c3ccccc3c2=O)cc1 (centres undefined)	.	.	.	19.9	.	.	.	34.1
c1ccc(-n2c(SCc3cccc4ccccc34)nnc2-c2ccccn2)cc1	.	/	.	/	.	/	/	/
N#Cc1c(-c2ccccc2)c(-c2ccccc2)nn(CC(=O)NNC(=O)Nc2ccc(Cl)c(Cl)c2)c1=O	.	.	.	30	.	.	.	45
C[N+]1(C)[C@H]2CC[C@H]1CC(OC(=O)C(O)c1ccccc1)C2 (some centres undefined)	.	/	.	/	.	/	/	/
CCCCCN(C(=O)Cc1c(C)n(CCCCC)c2ccccc12)c1ccc(Oc2cccnc2)c(C)c1	.	/	.	.	.	/	/	/
O=C(CN1CCN(S(=O)(=O)c2ccc(F)cc2)CC1)c1ccc(O)c(O)c1	.	.	.	.	.	.	/	/
Oc1ccccc1-c1cnc2cccnn12	.	/	.	24.3	.	/	.	.
CC(C)C(=O)Nc1ccc(C(=O)NNC(=S)NC(=O)c2ccco2)cc1	.	.	.	33	.	.	.	36
O=[N+]([O-])c1cc(C(F)(F)F)ccc1NC1CCN(Cc2ccccc2)CC1	.	.	.	39	.	/	.	.
